Measured values taken from ChEMBL document CHEMBL3272021, “Quaternary pilocarpine derivatives as potential acetylcholine antagonists. 2. Alterations in the lactone and imidazole moieties” (J Med Chem, 1976).
Structures can show the parent of a compound that is named as a salt. The source made the active and inactive calls. The calls are words filed in the database; no cut-off is given here.

Columns and labels:
[1] = test system: Ileum; assay: Inhibition of acetylcholine-induced contraction in guinea pig ileum at 10 ug/ml; assay type: functional, Cavia porcellus; conditions: for inhibition at 10 µg/mL: Cavia porcellus, Ileum
Procedure, shortened: (§1)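 Terminal guinea pig ileum segment in a 5-ml organ bath of Tyrode solution at 35°, with isometric kymograph recording. Control contractions were elicited with 0.1 μg AcCh. Compound was added, and AcCh followed 1 min later without washing. The value is percent reduction of the control AcCh response, averaged over two separate assays. Concentrations are final per ml of bath fluid.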

[2] = test system: Ileum; assay: Inhibition of acetylcholine-induced contraction in guinea pig ileum at 0.4 ug/ml; assay type: functional; conditions: Cavia porcellus; procedure, shortened: as §1
[3] = test system: Ileum; assay: Toxicity in guinea pig ileum assessed as spasmogenic activity relative to 0.6 ug/ml pilocarpine; assay type: tissue-based, Cavia porcellus; conditions: ex_vivo
Procedure, shortened: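 Guinea pig terminal ileum in a 5-ml Tyrode bath at 35°, with isometric kymograph recording at 16× magnification. Contact time was 30 sec with a 2-min cycle. Reference contractions used pilocarpine (0.6 μg). Compounds were applied at several concentrations, and potency relative to pilocarpine was calculated from contraction heights.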

[4] = test system: Ileum; assay: Toxicity in guinea pig ileum assessed as spasmogenic activity treated 1 min after addition of 10 ng/ml muscarinic acetylcholine receptor antagonist atropine sulphate; assay type: tissue-based, Cavia porcellus
[5] = test system: Ileum; assay: Toxicity in guinea pig ileum assessed as spasmogenic activity at 0.6 ug/ml; assay type: tissue-based, Cavia porcellus
[6] = test system: Mus musculus; assay: Antidotal activity in ip dosed male mouse assessed as inhibition of tetraethylpyrophosphate-induced intoxication drug administered 5 mins prior to subcutaneously administration of 3 X LD50 of TEPP in presence of 25 mg/kg atropine sulfate; assay type: functional, organism-based; design: dose 25 mg/kg; conditions: at 25 mg/kg
Procedure, shortened: (§2)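 Male mice, 20 g body weight. Compound was dissolved in saline or propylene glycol and given ip at the maximal dose (up to 100 mg/kg) that caused no observable symptoms alongside atropine sulfate (25 mg/kg), per preliminary groups of four mice. It was co-injected with atropine 5 min before sc 3 × LD50 TEPP. Surviving mice were scored from two experiments of five animals each.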

[7] = test system: Mus musculus; assay: Antidotal activity in male mouse assessed as inhibition of tetraethylpyrophosphate-induced intoxication at 100 mg/kg, ip drug administered 5 mins prior to subcutaneously administration of 3 X LD50 of TEPP in presence of 25 mg/kg atropine sulfate; assay type: functional, organism-based; procedure, shortened: as §2
[8] = test system: Mus musculus; assay: Antidotal activity in male mouse assessed as inhibition of tetraethylpyrophosphate-induced intoxication at 50 mg/kg, ip drug administered 5 mins prior to subcutaneously administration of 3 X LD50 of TEPP in presence of 25 mg/kg atropine sulfate; assay type: functional, organism-based; procedure, shortened: as §2
[9] = test system: Ileum; assay: Inhibition of acetylcholine-induced contraction in guinea pig ileum at 2 ug/ml; assay type: functional; conditions: Cavia porcellus; procedure, shortened: as §1
[10] = test system: Mus musculus; assay: Antidotal activity in male mouse assessed as inhibition of tetraethylpyrophosphate-induced intoxication at 25 mg/kg, ip drug administered 5 mins prior to subcutaneously administration of 3 X LD50 of TEPP in presence of 25 mg/kg atropine sulfate; assay type: functional, organism-based; procedure, shortened: as §2
[11] = test system: Ileum; assay: Inhibition of acetylcholine-induced contraction in guinea pig ileum at 0.03 ug/ml; conditions: Cavia porcellus, read-out: INH
[12] = test system: Ileum; assay: Inhibition of acetylcholine-induced contraction in guinea pig ileum at 1 ug/ml; assay type: functional; conditions: Cavia porcellus; procedure, shortened: as §1
[13] = test system: Ileum; assay: Inhibition of acetylcholine-induced contraction in guinea pig ileum at 0.1 ug/ml; assay type: functional; conditions: Cavia porcellus; procedure, shortened: as §1

CCC1C(=O)OCC1Cc1c[n+](C/C(=N\O)c2ccc(-c3ccccc3)cc2)cn1C.[Cl-] (stereo not given)
inhibition (INH) [1]: 80%

CCC1C(=O)OCC1Cc1c[n+](C/C(=N\O)c2ccc(-c3ccccc3)cc2)cn1C (stereo not given) [listing 1 of 2 here]
inhibition at 10 µg/mL [1]: 100%

CCC1C(=O)OCC1Cc1c[n+](CCCOC(C)=O)cn1C.[Br-] (stereo not given)
inhibition at 0.4 µg/mL [2]: 0%
fold change (FC) [3]: 0.05
Activity [4]: Non-toxic

CC[C@@H]1C(=O)OC[C@@H]1Cc1cncn1C [PILOCARPINE]
Activity [5]: Toxic

CCC(C(=O)NO)C(CO)Cc1c[n+](C/C(=N\O)c2ccc(-c3ccccc3)cc2)cn1C (stereo not given)
inhibition at 10 µg/mL [1]: 53%

CCC(C(=O)NO)C(CO)Cc1c[n+](CC(=O)c2ccc(Br)cc2)cn1C (stereo not given)
inhibition at 10 µg/mL [1]: 80%
inhibition [6]: inactive

CCC1C(=O)OCC1Cc1c[n+](CCCO)cn1C.[Br-] (stereo not given)
inhibition at 0.4 µg/mL [2]: 0%
fold change (FC) [3]: 0.05
Activity [4]: Non-toxic

CCC1C(=O)OCC1Cc1c[n+](C/C(=N/O)c2ccc([N+](=O)[O-])cc2)cn1C (stereo not given)
inhibition at 10 µg/mL [1]: 90%
inhibition [6]: inactive

CCC(C(=O)NO)C(CO)Cc1c[n+](C/C(=N\O)c2ccc(Br)cc2)cn1C (stereo not given)
inhibition at 10 µg/mL [1]: 55%

CCC1C(=O)OCC1Cc1c[n+](CC(=O)c2ccc(Br)cc2)cn1C (stereo not given)
inhibition at 10 µg/mL [1]: 90%
inhibition [7]: inactive

CCC1C(=O)OCC1Cc1c[n+](CC(=O)c2ccc(-c3ccccc3)cc2)cn1C (stereo not given)
inhibition at 10 µg/mL [1]: 100%
inhibition [6]: inactive

CCC(C(=O)NO)C(CO)Cc1c[n+](CC)cn1C (stereo not given)
inhibition at 10 µg/mL [1]: 55%

CCC1C(=O)OCC1Cc1c[n+](C/C(=N\O)c2ccccc2)cn1C (stereo not given)
inhibition at 10 µg/mL [1]: 30%
inhibition [8]: Active

CCC(C(=O)NO)C(CO)Cc1c[n+](C/C(=N\O)c2ccc([N+](=O)[O-])cc2)cn1C.[Br-] (stereo not given)
inhibition at 2 µg/mL [9]: 0%
fold change (FC) [3]: 0.01
Activity [4]: Non-toxic

CCC1C(=O)OCC1Cc1c[n+](C/C(=N\O)c2ccc(Br)cc2)cn1C.[Cl-] (stereo not given)
inhibition (INH) [1]: 50%

CCC(C(=O)NO)C(CO)Cc1c[n+](Cc2ccc(C)cc2)cn1C (stereo not given)
inhibition at 10 µg/mL [1]: 55%
inhibition [7]: Active

CCC1C(=O)OCC1Cc1c[n+](C/C(=N\O)c2ccc(-c3ccccc3)cc2)cn1C (stereo not given) [listing 2 of 2 here]
inhibition [6]: inactive

CCC1C(=O)OCC1Cc1c[n+](C/C(=N\O)c2ccc(Br)cc2)cn1C (stereo not given)
inhibition [6]: inactive
inhibition [10]: Active

CCC(C(=O)NO)C(CO)Cc1c[n+](Cc2ccc(Br)cc2)cn1C (stereo not given)
inhibition at 10 µg/mL [1]: 95%
inhibition [7]: Active

CC[C@H]1C(=O)OC[C@@H]1Cc1cncn1C
fold change (FC) [3]: 0.02
Activity [4]: Non-toxic

CCC(C(=O)NO)C(CO)Cc1c[n+](Cc2ccc(Cl)c(Cl)c2)cn1C (stereo not given)
inhibition at 10 µg/mL [1]: 25%
inhibition [7]: Active

CN1[C@@H]2CC[C@H]1C[C@@H](OC(=O)C(CO)c1ccccc1)C2 (stereo not given in full) [ATROPINE SULFATE]
inhibition at 0.03 µg/mL [11]: 100%
inhibition [6]: inactive

CCC1C(=O)OCC1Cc1c[n+](CC(=O)c2ccc([N+](=O)[O-])cc2)cn1C.[Br-] (stereo not given)
inhibition at 1 µg/mL [12]: 0%
inhibition [6]: inactive
fold change (FC) [3]: 0.01

CCC(C(=O)NO)C(CO)Cc1c[n+](CC(=O)c2ccc([N+](=O)[O-])cc2)cn1C.[Br-] (stereo not given)
inhibition at 0.1 µg/mL [13]: 0%
inhibition [6]: inactive
fold change (FC) [3]: 0.1
Activity [4]: Non-toxic

CCC1C(=O)OCC1Cc1c[n+](CCO)cn1C.[Br-] (stereo not given)
inhibition at 0.1 µg/mL [13]: 0%
inhibition [6]: inactive
fold change (FC) [3]: 0.1
Activity [4]: Non-toxic

CCC1C(=O)OCC1Cc1c[n+](C/C(=N\O)c2ccc(Br)cc2)cn1C.[Br-] (stereo not given)
inhibition (INH) [1]: 100%

CCC1C(=O)OCC1Cc1c[n+](CCOC(C)=O)cn1C.[Br-] (stereo not given)
inhibition at 0.1 µg/mL [13]: 0%
inhibition [7]: inactive
fold change (FC) [3]: 0.1
Activity [4]: Non-toxic
